Results as given in ChEMBL document CHEMBL1136568 (Bioorg Med Chem Lett, 2003).

Columns and labels:
[1] = biological target: T1, Inosine-5'-monophosphate dehydrogenase 2 (Homo sapiens, UniProt P12268); test: Inhibition of human inosine monophosphate dehydrogenase IMPDH II
Outline: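 Human type II IMPDH expressed in and purified from E. coli, used at 40 nM. Buffer: 0.1 M Tris, 0.1 M KCl, 3 mM EDTA, pH 8.0, with 400 µM IMP and 2 mM DTT. Compounds were added from DMSO to a final 2.5% DMSO. NAD (400 µM final) started the reaction. After 2 h at 25°C, NADH was read at 340 nm. IC50 came from a four-parameter logistic fit.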

[2] = biological target: T2, Inosine-5'-monophosphate dehydrogenase 1 (Homo sapiens, UniProt P20839); test: Ratio of IC50(Type I) to IC50(Type II)
Target sequence in this assay (P20839 2-514 limits assumed): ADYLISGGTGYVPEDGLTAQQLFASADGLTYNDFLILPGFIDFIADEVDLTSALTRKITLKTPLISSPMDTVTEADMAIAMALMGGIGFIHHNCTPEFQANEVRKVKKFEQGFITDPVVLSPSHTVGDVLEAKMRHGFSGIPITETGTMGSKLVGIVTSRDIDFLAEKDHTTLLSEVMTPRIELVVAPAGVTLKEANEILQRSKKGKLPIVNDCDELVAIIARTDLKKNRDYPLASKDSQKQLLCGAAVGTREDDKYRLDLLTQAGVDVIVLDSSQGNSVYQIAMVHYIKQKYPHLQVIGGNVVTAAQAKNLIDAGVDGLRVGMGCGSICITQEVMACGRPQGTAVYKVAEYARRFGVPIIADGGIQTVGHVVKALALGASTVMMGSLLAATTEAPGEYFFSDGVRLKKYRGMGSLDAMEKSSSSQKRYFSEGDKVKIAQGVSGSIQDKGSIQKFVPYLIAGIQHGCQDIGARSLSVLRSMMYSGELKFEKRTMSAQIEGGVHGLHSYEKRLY

[3] = biological target: T2, Inosine-5'-monophosphate dehydrogenase 1; test: Inhibitory activity against inosine monophosphate dehydrogenase IMPDH type I
Target sequence in this assay (P20839 whole entry): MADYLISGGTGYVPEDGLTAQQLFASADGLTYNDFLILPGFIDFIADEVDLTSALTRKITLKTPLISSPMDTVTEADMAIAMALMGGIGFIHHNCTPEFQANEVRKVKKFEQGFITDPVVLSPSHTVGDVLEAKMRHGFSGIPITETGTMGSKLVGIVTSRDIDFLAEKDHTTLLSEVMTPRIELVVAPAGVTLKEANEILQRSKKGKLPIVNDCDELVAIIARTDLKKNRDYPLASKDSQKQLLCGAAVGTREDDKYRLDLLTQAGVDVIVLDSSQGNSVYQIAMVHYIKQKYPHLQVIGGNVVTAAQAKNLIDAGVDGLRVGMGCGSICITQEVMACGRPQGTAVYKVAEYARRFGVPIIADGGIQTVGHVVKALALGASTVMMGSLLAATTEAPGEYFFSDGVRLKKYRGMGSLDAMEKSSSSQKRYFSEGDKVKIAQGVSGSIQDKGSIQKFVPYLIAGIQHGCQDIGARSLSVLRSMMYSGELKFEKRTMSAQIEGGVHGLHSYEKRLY

CCRF-CEM = test: Inhibitory activity against CEM cell proliferation; format: functional, cell-based; settings: Homo sapiens
[4] = biological target: T1, Inosine-5'-monophosphate dehydrogenase 2; test: Inhibitory activity against IMPDH II with respect to IMP and NAD

Compound	IC50 [1]	further results
COc1cc2nc(-c3ccccc3)cc(O)c2cc1-c1cnco1	8 nM	Ratio [2]: 12; IC50 [3]: 99 nM; IC50 (CCRF-CEM): 690 nM; Ki [4]: 7 nM
COc1cc2nc(N(C)C)cc(O)c2cc1-c1cnco1	200 nM	
COc1cc2nc(-c3cccc(S(C)(=O)=O)c3)cc(O)c2cc1-c1cnco1	160 nM	
COc1cc2nc(-c3ccc(C(=O)O)cc3)cc(O)c2cc1-c1cnco1	> 1000 nM	
COc1cc2nc(C)cc(O)c2cc1-c1cnco1	110 nM	
COc1cc2nc(-c3cccc(C(=O)O)c3)cc(O)c2cc1-c1cnco1	160 nM	
COc1cc2nc(C(C)(C)C)cc(O)c2cc1-c1cnco1	> 10000 nM	
CNc1cc(O)c2cc(-c3cnco3)c(OC)cc2n1	220 nM	
COc1cc2nc(-c3cccnc3)cc(O)c2cc1-c1cnco1	70 nM	
COc1cc2nc(Cc3ccccc3)cc(O)c2cc1-c1cnco1	180 nM	
COc1cc2nccc(O)c2cc1-c1cnco1	300 nM	
COc1c(C)c2c(c(O)c1C/C=C(\C)CCC(=O)O)C(=O)OC2 [MYCOPHENOLIC ACID]		IC50 [3]: 55 nM
COc1cc(NC(=O)Nc2cccc(C)c2)ccc1-c1cnco1		Ratio [2]: 2.9; IC50 [3]: 55 nM; IC50 (CCRF-CEM): 320 nM

Now from value to molecule, other results behind:

IC50 [1]	Compound	further results
22 nM	COc1cc2nc(-c3cccc(Br)c3)cc(O)c2cc1-c1cnco1	
5 nM	COc1cc2nc(-c3ccc(Br)cc3)cc(O)c2cc1-c1cnco1	
19 nM	COc1cc2nc(-c3ccc(C)c(Br)c3)cc(O)c2cc1-c1cnco1	
9 nM	COc1cc2nc(-c3ccsc3)cc(O)c2cc1-c1cnco1	Ratio [2]: 6; IC50 [3]: 55 nM; IC50 (CCRF-CEM): 340 nM
< 5 nM	COc1ccc(-c2cc(O)c3cc(-c4cnco4)c(OC)cc3n2)cc1	Ratio [2]: > 18; IC50 [3]: 90 nM; IC50 (CCRF-CEM): 370 nM
< 5 nM	COc1cc2nc(-c3ccc(C)cc3)cc(O)c2cc1-c1cnco1	Ratio [2]: > 9; IC50 [3]: 46 nM; IC50 (CCRF-CEM): 560 nM
43 nM	COc1cc2nc(-c3ccc(O)cc3)cc(O)c2cc1-c1cnco1	
46 nM	COc1cc2nc(-c3ccncc3)cc(O)c2cc1-c1cnco1	
5 nM	COc1cc2nc(-c3cccc(C)c3)cc(O)c2cc1-c1cnco1	Ratio [2]: 30; IC50 [3]: 150 nM; IC50 (CCRF-CEM): 1100 nM
43 nM	COc1cc2nc(-c3ccccn3)cc(O)c2cc1-c1cnco1	
34 nM	COc1cc2nc(-c3cscn3)cc(O)c2cc1-c1cnco1	
< 5 nM	COc1cc2nc(-c3ccc(C)c(C)c3)cc(O)c2cc1-c1cnco1	Ratio [2]: > 17; IC50 [3]: 83 nM; IC50 (CCRF-CEM): 410 nM
18 nM	COc1cc2nc(-c3cccc(O)c3)cc(O)c2cc1-c1cnco1	
63 nM	COc1cc2nc(-c3cccs3)cc(O)c2cc1-c1cnco1	
29 nM	COc1cc2nc(-c3cc(C)ccc3C)cc(O)c2cc1-c1cnco1	
65 nM	COc1cc2nc(-c3ccccc3C)cc(O)c2cc1-c1cnco1	
65 nM	COc1cc2nc(-c3ccccc3)c(C)c(O)c2cc1-c1cnco1	
32 nM	COc1cc2nc(-c3ccoc3)cc(O)c2cc1-c1cnco1	
